# Screens (PubChem BioAssay)
# Yeast growth inh – reduces growth of yeast BB579 in restrictive medium | inhibition, % at 10 µM | S. cerevisiae BB579 growth, OD615, 48 h | actives 0.51% (n = 140,000);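 active = inhibition above a set limit, 3 SD over the mean compound inhibition, cut at about 44% in these data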
#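 Assay system: S. cerevisiae DeaD strain BB579 yeast. Medium: CSMM-D restrictive synthetic medium containing dextrose (glucose). Times: 4 h cell preincubation, 48 h compound exposure, 30 °C humidified. Signal: OD615 turbidity measurement. Benchmarks: positive control amphotericin B 10 µg/mL.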
# Yeast life ext – yeast lifespan extension. S. cerevisiae growth with nicotinamide, OD615; deaD strain in restrictive glucose medium. inhibition of the nicotinamide effect, % at 10 µM. actives 0.68% (n = 130,000). AID 775;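 active = inhibition above a set limit, placed 3 SD over the median of all compounds, cut at about 26% in these data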;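 also: 0% = nicotinamide-treated wells and 100% = cells grown without nicotinamide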
#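 Measured by: optical density (absorbance) at 615 nm; System: modified budding yeast, DeaD strain; Medium: restrictive CSMM-D dextrose medium; Timing: 4 h preincubation then 48 h treatment at 30 °C.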
# PostGolgi yeast – growth inhibition of a yeast mutant, post-Golgi transport screen | post-Golgi transport phenotypic cell assay | inhibition, % at 10 µM | actives 0.9% (n = 98,000) | AID 739;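 also: yeast cells grown in 1536-well plates; yeast grown about 18 h at 30C before absorbance read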
# PostGolgi ctrl – growth of the yeast control strain, post-Golgi counter-screen. efflux-deficient yeast background strain, growth absorbance A615, 16 h. inhibition, % at 10 µM. actives 5% (n = 98,000)
# Active calls of the source: *; . = not tested or not shown. The sample as a whole holds a higher share of hits than the screen did. Rule as the data show it, unless noted: active = inhibition above about 30%; inactive = the rest.
SMILES,Yeast growth inh,Yeast life ext,PostGolgi yeast,PostGolgi ctrl
O=C(COc1ccc(Cl)cc1Cl)N1CCCN(C(=O)COc2ccc(Cl)cc2Cl)CC1,-87,-10,-5,75*
CCCCC1C(=O)N(c2ccccc2)N(c2ccccc2)C1=O,-24,28*,.,.
O=c1c2ccccc2nc(SCc2cc([N+](=O)[O-])cc3c2OCOC3)n1-c1ccccc1,-3,2,.,.
Cc1cccc(NC(=O)CCN2C(=O)C3C4C=CC(C4)C3C2=O)n1 (configuration not stated),-25,2,3,10
CCOC(=O)n1c(=O)n(Cc2c(Cl)cccc2Cl)c2ccccc21,-24,-27,7,9
CCn1c(CSc2nnc(-c3ccc4c(c3)OCO4)o2)nc2cc(S(=O)(=O)N(C)C)ccc21,-36,-22,-3,2
CCOC(=O)c1c(NC(=O)CSc2ncccn2)sc2c1CCN(Cc1ccccc1)C2,-29,0,.,.
CC1CCCCN1Cc1nc2c(c(=O)n(C)c(=O)n2C)n1CCc1ccccc1 (configuration not stated),-80,-4,-5,38*
CCCn1c(SCC(=O)c2c[nH]c3ccccc23)nnc1-c1ccncc1,-8,-4,.,.
COc1cccc(-c2nnc(SCC(=O)OC(C)C)n2Cc2ccco2)c1,-35,-5,0,21
Cc1cc(C(F)(F)F)nn1CCCNC(=O)c1cnccn1,-23,-10,4,20
O=C(c1n[nH]c2ccccc12)N1CCN(S(=O)(=O)c2ccc3ccccc3c2)CC1,-27,-6,14,56*
CC(C)C(=O)Nc1sc2c(c1-c1nc3ccccc3[nH]1)CCCC2,-32,-11,-17,5
O=c1oc2cc(Cl)ccc2n1CSc1nc2ccccc2s1,-50,-12,8,32*
COc1ccc2nc(NC(=O)C3COc4ccccc4O3)sc2c1 (configuration not stated),-11,-8,4,36*
CCc1cc2cccc(C)c2nc1SCC(=O)NNC(=O)c1ccco1,-33,0,-5,38*
C/C(=N\NC(=O)c1cccnc1)c1c(O)cc(C)oc1=O,-22,42*,.,.
CCOC(=O)C(C)Sc1nnc(Cc2cc(=O)[nH]c(=O)[nH]2)n1-c1cccc(OC)c1 (configuration not stated),11,2,2,32*
Cc1cccc(N2CCN(C(=O)Cc3cn(C)c4ccccc34)CC2)c1C,-16,-9,8,43*
Cc1noc(C)c1COc1ccc(C(=O)OCC(=O)Nc2ccc3c(c2)OCO3)cc1,-42,-6,2,-3
CN(C)c1nc(N(C)C)nc(N(C#N)CN2C(=O)c3ccccc3C2=O)n1,-49,2,.,.
Cc1cc(=O)[nH]c2c1c(C)nn2C1CCOC(C)(C)C1 (configuration not stated),-29,-2,-19,-2
O=C(c1ccco1)N1CCN(CC(O)Cn2c3ccccc3c3ccccc32)CC1 (configuration not stated),-61,-9,2,14
Cc1ccccc1N=C(NOCc1ccc(Cl)cc1Cl)c1nonc1N,-59,0,-5,35*
COc1cc(Cl)c(C)cc1NC(=O)CSc1cc(Cl)ccc1Cl,-56,7,.,.
SMILES,Yeast growth inh,Yeast life ext,PostGolgi yeast,PostGolgi ctrl
O/N=C(\c1ccc(Cl)cc1)c1cc2ccccc2o1,-11,-32,15,34*
O=c1c2c([N+](=O)[O-])cc([N+](=O)[O-])cc2sn1-c1ccc(Br)cc1,45*,-5,.,.
COc1cc(OC)cc(C(=O)N[C@H](C(=O)NC23CC4CC(CC(C4)C2)C3)C(C)C)c1,-63,-14,47*,28
O=c1c2ccccc2nc(SCc2nc(-c3ccccc3)no2)n1-c1ccc(F)cc1,-16,-6,1,11
O=C1CC(c2ccccc2F)c2cc3c(cc2N1)CCC3 (configuration not stated),-46,2,4,30
Cc1ccccc1NS(=O)(=O)c1cc(C(=O)NCCC2=CCCCC2)ccc1Cl,-39,-6,-1,17
c1ccc(-c2ccc(OCCCn3cncn3)cc2)cc1,80*,-18,97*,89*
Clc1ccccc1CN(Cc1ccccc1)c1ncnc2nc[nH]c12,-21,32,-8,52*
COc1nc(-c2ccccc2)ccc1-c1noc(-c2ccccc2F)n1,4,3,-2,3
CC(C)(C)NC(=O)CN(Cc1cccs1)C(=O)CCC(=O)Nc1nccs1,16,-6,-7,-8
CCOC(=O)c1c(-c2ccccc2)oc2ccc(OCC)cc12,-53,-3,.,.
CC(C)/C=N/NC(=O)c1ccc(Cl)cc1,-28,2,.,.
Cc1cccc2cc(C#N)c(NCCNS(=O)(=O)c3ccc4c(c3)OCCO4)nc12,-27,-14,7,25
CCCNS(=O)(=O)c1ccc(CCC(=O)N2CCN(c3ccc(OC)cc3)CC2)cc1,-66,-5,1,53*
Cc1cc(Nc2ccc(Cl)cc2)nc(NCc2ccccc2)n1,-28,-10,.,.
COc1ccc(CCNC(=O)Cn2cnc3c(nnn3Cc3ccccc3F)c2=O)cc1OC,-21,.,.,.
CNC(=S)N1N=C(c2ccc(C)cc2)CC1c1ccc(OC)cc1 (configuration not stated),11,4,-6,47*
c1ccc(Cn2nnnc2C(c2cccnc2)N2CCN(c3ccccc3)CC2)cc1 (configuration not stated),-42,-10,92*,90*
CC(C)c1nc(SCC(=O)Nc2nc3c(s2)CCCC3)c2ccccc2n1,-31,-20,22,39*
Cc1ccc(-c2nc3ccccc3[nH]2)cc1NC(=S)NC(=O)c1ccccc1Br,-57,-14,6,37*
Cc1ccc(Cl)cc1N1CCN(C(c2cccnc2)c2nnnn2C2CCCCC2)CC1 (configuration not stated),-29,-6,5,37*
Cc1csc(NC(=O)CSc2ncnc3c2cnn3-c2ccccc2Cl)n1,-12,-11,1,32*
Cc1cccc(N=Nc2ccc(O)c3ncccc23)c1,91*,-2,.,.
O=C(Nc1ccc2c(c1)OCCO2)c1cc(-n2cnnc2)ccc1Cl,-40,-11,-3,11
CC(C)(C)c1cc(CN2CCN(CCO)CC2)cc(C(C)(C)C)c1O,-15,32*,7,2
CCCC(C(=O)NCc1ccco1)N(C(=O)CNS(=O)(=O)c1ccccc1)c1ccccc1OC (configuration not stated),-25,2,-15,2
Cc1cc2ncn(CC(O)COC3CCCCC3)c2cc1C (configuration not stated),-27,-21,13,31*
